Source: ChEMBL document CHEMBL4257483, “Design, synthesis and bioactivities of phenithionate analogues or derivatives for anti-schistosomiasis” (Medchemcomm, 2018)
Values after ≈ are worked out from the molar mass of the structure shown. Active and inactive are the calls of the source. The rule behind the calls is not given here.

Experiments:
[1] = Lipid/water partition coefficient, log P of the compound; type: physicochemical
Schistosoma japonicum [2] = assay: Antischistosomal activity against Schistosoma japonicum infected in mouse at 25 mg/kg/day, po treated for 5 days measured after day 4 post last dose by ELISA; type: functional, organism-based
In short: (§1)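 Male mice (20–22 g) infected via abdominal skin with 120–140 S. japonicum cercariae. From day 35 post-infection, dosed orally once daily for 5 days. Venous blood then clotted and centrifuged 15 min at 3500 rpm. Serum tested by triple dot ELISA and scored by spot colour: brown +++, yellow ++, slight yellow +, colourless –. DMSO blank.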

Schistosoma mansoni = assay: Antischistosomal activity against Schistosoma mansoni imago derived from infected mouse at 20 ug/ml after 72 hrs; type: functional, organism-based
Schistosoma japonicum [3] = assay: Antischistosomal activity against Schistosoma japonicum infected in mouse at 25 mg/kg/day, po treated for 5 days measured after day 6 post last dose by ELISA; type: functional, organism-based; in short: as §1
Schistosoma japonicum [4] = assay: Antischistosomal activity against Schistosoma japonicum infected in mouse at 25 mg/kg/day, po treated for 5 days measured after day 1 post last dose by ELISA; type: functional, organism-based; in short: as §1
Schistosoma haematobium = assay: Antischistosomal activity against Schistosoma haematobium imago derived from infected mouse at 20 ug/ml after 72 hrs; type: functional, organism-based
[5] = Acute toxicity in po dosed mouse infected with Schistosoma japonicum treated for 5 days; type: organism-based; conditions: in vivo
Schistosoma japonicum [6] = assay: Antischistosomal activity against Schistosoma japonicum infected in mouse at 25 mg/kg/day, po treated for 5 days measured after day 3 post last dose by ELISA; type: functional, organism-based; in short: as §1
Schistosoma japonicum [7] = assay: Antischistosomal activity against Schistosoma japonicum infected in mouse at 25 mg/kg/day, po treated for 5 days measured after day 9 post last dose by ELISA; type: functional, organism-based; in short: as §1
Schistosoma japonicum [8] = assay: Antischistosomal activity against Schistosoma japonicum imago derived from infected mouse at 20 ug/ml after 72 hrs; type: functional, organism-based
In short: (§2)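 Worms perfused with cold heparinised HBSS from mice infected percutaneously with S. japonicum cercariae: larvae at 15 days post-infection (260–280 cercariae), adults at 35 days (120–140 cercariae). Five male and female worms per well in 10% calf serum RPMI 1640 with penicillin, streptomycin and amphotericin B. Preincubated 4 h at 37 °C, 5% CO2, then compounds added and viability recorded over 72 h. IC50 taken at 50% survival. DMSO blank.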

Schistosoma japonicum [9] = assay: Antischistosomal activity against Schistosoma japonicum infected in mouse at 25 mg/kg/day, po treated for 5 days measured after day 8 post last dose by ELISA; type: functional, organism-based; in short: as §1
Schistosoma japonicum [10] = assay: Antischistosomal activity against Schistosoma japonicum infected in mouse at 25 mg/kg/day, po treated for 5 days measured after day 7 post last dose by ELISA; type: functional, organism-based; in short: as §1
Schistosoma japonicum [11] = assay: Antischistosomal activity against Schistosoma japonicum infected in mouse at 50 mg/kg/day, po treated for 5 days measured after day 1 post last dose by ELISA; type: functional, organism-based; in short: as §1
[12] = Dissociation constant, pKa of the compound; type: physicochemical
Schistosoma japonicum [13] = assay: Antischistosomal activity against Schistosoma japonicum larva derived from infected mouse assessed as reduction in larva viability after 72 hrs; type: functional, organism-based; in short: as §2
Schistosoma japonicum [14] = assay: Antischistosomal activity against Schistosoma japonicum infected in mouse at 25 mg/kg/day, po treated for 5 days measured after day 2 post last dose by ELISA; type: functional, organism-based; in short: as §1
Schistosoma japonicum [15] = assay: Antischistosomal activity against Schistosoma japonicum imago derived from infected mouse assessed as reduction in imago viability after 72 hrs; type: functional, organism-based; in short: as §2
Schistosoma japonicum [16] = assay: Antischistosomal activity against Schistosoma japonicum infected in mouse at 50 mg/kg/day, po treated for 5 days measured after day 9 post last dose by ELISA; type: functional, organism-based; in short: as §1
Schistosoma japonicum [17] = assay: Antischistosomal activity against Schistosoma japonicum infected in mouse at 50 mg/kg/day, po treated for 5 days measured after day 7 post last dose by ELISA; type: functional, organism-based; in short: as §1
Schistosoma japonicum [18] = assay: Antischistosomal activity against Schistosoma japonicum infected in mouse at 50 mg/kg/day, po treated for 5 days measured after day 3 post last dose by ELISA; type: functional, organism-based; in short: as §1
Schistosoma japonicum [19] = assay: Antischistosomal activity against Schistosoma japonicum infected in mouse at 50 mg/kg/day, po treated for 5 days measured after day 4 post last dose by ELISA; type: functional, organism-based; in short: as §1
Schistosoma japonicum [20] = assay: Antischistosomal activity against Schistosoma japonicum infected in mouse at 50 mg/kg/day, po treated for 5 days measured after day 8 post last dose by ELISA; type: functional, organism-based; in short: as §1
Schistosoma japonicum [21] = assay: Antischistosomal activity against Schistosoma japonicum infected in mouse at 25 mg/kg/day, po treated for 5 days measured after day 5 post last dose by ELISA; type: functional, organism-based; in short: as §1
Schistosoma japonicum [22] = assay: Antischistosomal activity against Schistosoma japonicum infected in mouse at 50 mg/kg/day, po treated for 5 days measured after day 5 post last dose by ELISA; type: functional, organism-based; in short: as §1
Schistosoma japonicum [23] = assay: Antischistosomal activity against Schistosoma japonicum infected in mouse at 50 mg/kg/day, po treated for 5 days measured after day 2 post last dose by ELISA; type: functional, organism-based; in short: as §1
Schistosoma japonicum [24] = assay: Antischistosomal activity against Schistosoma japonicum infected in mouse at 50 mg/kg/day, po treated for 5 days measured after day 6 post last dose by ELISA; type: functional, organism-based; in short: as §1

Structure (SMILES) | logP [1] | Activity (Schistosoma japonicum [2]) | Activity (Schistosoma mansoni) | Activity (Schistosoma japonicum [3]) | Activity (Schistosoma japonicum [4]) | Activity (Schistosoma haematobium) | LD50 at 120 h [5] [mg/kg] | Activity (Schistosoma japonicum [6]) | Activity (Schistosoma japonicum [7]) | Activity (Schistosoma japonicum [8]) | Activity (Schistosoma japonicum [9]) | Activity (Schistosoma japonicum [10]) | Activity (Schistosoma japonicum [11]) | pKa [12] | IC50 (Schistosoma japonicum [13]) [µg/mL] | Activity (Schistosoma japonicum [14]) | IC50 (Schistosoma japonicum [15]) [µg/mL] | Activity (Schistosoma japonicum [16]) | Activity (Schistosoma japonicum [17]) | Activity (Schistosoma japonicum [21]) | also measured
Oc1ccc(OC(=S)Nc2ccc(Nc3ccc(C(Cl)(Cl)Cl)cc3)cc2)cc1 | 6.79 | Active | inactive | Active | Active | inactive | > 500 | Active | Active | Active | Active | Active | inactive | 9.23 | 7.35 (≈ 16.2 µM) | Active | 12.4 (≈ 27.3 µM) |  |  |  | 
O=C(C1CCCCC1)N1CC(=O)N2CCc3ccccc3C2C1 (centres undefined) [PRAZIQUANTEL] |  | Active |  | Active | Active |  | > 500 | Active | inactive |  | inactive | inactive | Active |  | 6.33 (≈ 20.3 µM) | Active | 7.98 (≈ 25.5 µM) | inactive | inactive | Active | Activity (Schistosoma japonicum [18]): Active; Activity (Schistosoma japonicum [19]): Active; Activity (Schistosoma japonicum [20]): inactive; Activity (Schistosoma japonicum [22]): Active; Activity (Schistosoma japonicum [23]): Active; Activity (Schistosoma japonicum [24]): Active
O=[N+]([O-])c1ccc(Oc2ccc(NC(=S)Oc3ccc(O)cc3)cc2)cc1 | 5.01 | Active | inactive | Active | Active | inactive | 275 | Active | inactive | Active | inactive | Active | Active | 9.23 | 6.38 (≈ 16.7 µM) | Active | 8.02 (≈ 21 µM) | inactive | inactive | Active | Activity (Schistosoma japonicum [18]): Active; Activity (Schistosoma japonicum [19]): Active; Activity (Schistosoma japonicum [20]): inactive; Activity (Schistosoma japonicum [22]): Active; Activity (Schistosoma japonicum [23]): Active; Activity (Schistosoma japonicum [24]): inactive
O=[N+]([O-])c1ccc(Nc2ccc(NC(=S)Oc3ccccc3)cc2)cc1 |  | Active |  | Active | Active |  | 310 | Active | Active |  | Active | Active | Active |  | 6.53 (≈ 17.9 µM) | Active | 8.21 (≈ 22.5 µM) |  |  | Active | 
Oc1ccc(OC(=S)Nc2ccc(Oc3ccc(C(Cl)(Cl)Cl)cc3)cc2)cc1 | 6.84 | Active | inactive | Active | Active | inactive | > 500 | Active | inactive | Active | inactive | inactive | Active | 9.24 | 7.98 (≈ 17.5 µM) | Active | 13.5 (≈ 29.8 µM) | Active | Active | Active | Activity (Schistosoma japonicum [18]): Active; Activity (Schistosoma japonicum [19]): Active; Activity (Schistosoma japonicum [20]): Active; Activity (Schistosoma japonicum [23]): Active; Activity (Schistosoma japonicum [24]): Active
O=[N+]([O-])c1ccc(Nc2ccc(NC(=S)Oc3ccc(O)cc3)cc2)cc1 | 4.54 | Active | inactive | Active | Active | inactive | 280 | Active | inactive | Active | inactive | Active | Active | 9.22 | 6.42 (≈ 16.8 µM) | Active | 8.05 (≈ 21.1 µM) | inactive | inactive | Active | Activity (Schistosoma japonicum [18]): Active; Activity (Schistosoma japonicum [19]): Active; Activity (Schistosoma japonicum [20]): inactive; Activity (Schistosoma japonicum [22]): Active; Activity (Schistosoma japonicum [23]): Active; Activity (Schistosoma japonicum [24]): inactive
Oc1ccc(OC(=S)Nc2ccc(Oc3ccc(C(F)(F)F)cc3)cc2)cc1 | 6.11 | Active | inactive | inactive | Active | inactive | > 500 | Active | inactive | Active | inactive | inactive | Active | 9.23 | 5.21 (≈ 12.9 µM) | Active | 6.35 (≈ 15.7 µM) | inactive | inactive | Active | Activity (Schistosoma japonicum [18]): Active; Activity (Schistosoma japonicum [19]): inactive; Activity (Schistosoma japonicum [20]): inactive; Activity (Schistosoma japonicum [22]): inactive; Activity (Schistosoma japonicum [23]): Active; Activity (Schistosoma japonicum [24]): inactive
